Laboratory results from ChEMBL document CHEMBL4368912, “Discovery and Development of N-[4-(1-Cyclobutylpiperidin-4-yloxy)phenyl]-2-(morpholin-4-yl)acetamide Dihydrochloride (SUVN-G3031): A Novel, Potent, Selective, and Orally Active Histamine H3 Receptor Inverse Agonist with Robust Wake-Promoting Activity” (J Med Chem, 2019).
Calls of active or inactive are those of the source. The calls are words filed in the database; no cut-off is given here.

How the values were obtained:
Histamine H3 receptor = Histamine H3 receptor (Homo sapiens, UniProt Q9Y5N1); assay: Displacement of [3]-RAMH from recombinant human histamine H3 receptor expressed in CHO-K1 cell membranes after 60 mins by scintillation counting
[1] = Partition coefficient, log P of the compound; assay type: physicochemical; conditions: octanol/water
[2] = Dissociation constant, pKa1 of the compound by potentiometric titration assay; assay type: physicochemical
[3] = Lipophilicity, log D of the compound at pH 7.4; assay type: physicochemical; conditions: buffer
[4] = Dissociation constant, pKa2 of the compound by potentiometric titration assay; assay type: physicochemical
[5] = Ratio of drug uptake in Wistar rat brain to plasma at 3 mg/kg, po by LC-MS/MS analysis; assay type: ADME, organism-based; conditions: brain and plasma, read-out: BPR
Method in brief: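 Fasted male Wistar rats were dosed orally with water for injection as the vehicle. Total brain and plasma concentrations were measured at 1 h after dosing and expressed as a ratio.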

[6] = AUC (0 to 24 hrs) in Wistar rat at 3 mg/kg, po by LC-MS/MS analysis; assay type: ADME, organism-based; design: dose 3 mg/kg, time < 24 hr, route oral; conditions: in vivo
Method in brief: (§1)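 Fasted male Wistar rats; compound in water for injection, given i.v. (2 mL/kg) or p.o. (10 mL/kg). Plasma exposure measured as AUC0-24hr.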

[7] = AUC (0 to 24 hrs) in Wistar rat at 1 mg/kg, iv by LC-MS/MS analysis; assay type: ADME, organism-based; design: time < 24 hr, dose 1 mg/kg, route intravenous; conditions: in vivo; for AUC(0-t) at 24 h: Wistar; for AUC: 24 h; method in brief: as §1
[8] = Volume of distribution at steady state in Wistar rat at 3 mg/kg, po or 1 mg/kg, iv by LC-MS/MS analysis; assay type: ADME, organism-based; conditions: in vivo; for Vd: Wistar, read-out: Vdss
Method in brief: (§2)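 Fasted male Wistar rats were dosed orally and intravenously, with water for injection as the vehicle for both routes, at dosing volumes of 10 mL/kg p.o. and 2 mL/kg i.v.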

[9] = Tmax in Wistar rat at 3 mg/kg, po or 1 mg/kg, iv by LC-MS/MS analysis; assay type: ADME, organism-based; conditions: in vivo; method in brief: as §2
[10] = Half life in Wistar rat at 1 mg/kg, iv by LC-MS/MS analysis; assay type: ADME, organism-based; conditions: in vivo
Method in brief: (§3)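 Fasted male Wistar rats dosed i.v. in water for injection at 2 mL/kg. Clearance and half-life derived from the i.v. plasma profile.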

[11] = Clearance in Wistar rat at 1 mg/kg, iv by LC-MS/MS analysis; assay type: ADME, organism-based; conditions: in vivo; method in brief: as §3
[12] = Oral bioavailability in Wistar rat at 3 mg/kg by LC-MS/MS analysis; assay type: ADME, organism-based; conditions: in vivo; method in brief: as §2
CHO-K1 [13] = assay: Cytotoxicity in CHOK1 cells up to 300 uM incubated for 24 hrs by MTT assay; assay type: cell-based, Cricetulus griseus; conditions: chinese hamster, cho-k1, 24 h
CHO-K1 [14] = assay: Induction of phospholipidosis in CHOK1 cells up to 300 uM incubated for 24 hrs by fluorescent-labeled phospholipid probe NBD-PE based fluorescence assay; assay type: cell-based, Cricetulus griseus; conditions: chinese hamster, cho-k1, 24 h
Rattus norvegicus = assay: In vivo inverse agonist activity at histamine 3 receptor in rat assessed as inhibition of RAMH-induced dipsogenia at 1 to 10 mg/kg, po measured after 3 days; assay type: functional, organism-based
Method in brief: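 Rats were dosed orally with 1, 3 or 10 mg/kg, then given (R)-α-methylhistamine 2.5 mg/kg s.c. Water intake (mL) was measured and reported as mean ± SEM.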

Sequence of Histamine H3 receptor (Q9Y5N1 whole entry): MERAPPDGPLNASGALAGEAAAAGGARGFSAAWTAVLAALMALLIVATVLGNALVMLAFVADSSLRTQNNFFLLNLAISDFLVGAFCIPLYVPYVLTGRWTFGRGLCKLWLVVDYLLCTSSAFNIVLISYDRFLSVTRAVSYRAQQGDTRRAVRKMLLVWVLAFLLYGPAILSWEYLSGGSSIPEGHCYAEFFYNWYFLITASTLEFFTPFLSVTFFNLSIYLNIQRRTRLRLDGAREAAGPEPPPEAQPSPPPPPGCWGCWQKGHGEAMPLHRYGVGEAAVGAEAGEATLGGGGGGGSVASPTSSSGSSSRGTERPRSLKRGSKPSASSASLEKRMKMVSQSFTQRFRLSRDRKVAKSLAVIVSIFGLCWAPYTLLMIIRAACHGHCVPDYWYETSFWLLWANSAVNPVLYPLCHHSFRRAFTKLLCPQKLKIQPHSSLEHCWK

**Q.** For O=C(CN1CCOCC1)Nc1ccc(CN2CCCC2)cc1, which Ki (Histamine H3 receptor) is on record?
**A.** 0.114 µM

**Q.** With O=C(CN1CCCN(C2CCC2)CC1)Nc1ccc(OC2CCN(C3CCC3)CC2)cc1 as the compound, how does the Ki (Histamine H3 receptor) read?
**A.** 0.00161 µM

**Q.** Which Ki (Histamine H3 receptor) does the source give for O=C(CN1CCOCC1)Nc1ccc(OC2CCN(C3CCC3)CC2)cc1F here?
**A.** 0.0149 µM

**Q.** For O=C(CN1CCCCC1)Nc1ccc(OC2CCN(C3CCCC3)CC2)cc1, which Ki (Histamine H3 receptor) is on record?
**A.** 0.0041 µM

**Q.** Which Ki (Histamine H3 receptor) does the source give for O=C(CN1CCCCCC1)Nc1ccc(OC2CCN(C3CCC3)CC2)cc1 here?
**A.** 0.0026 µM

**Q.** And the logP [1]?
**A.** 4.3

**Q.** And the pKa [2]?
**A.** 9.2

**Q.** What about the logD [3] of the same compound?
**A.** 1.7

**Q.** What about the pKa [4] of the same compound?
**A.** 7.6

**Q.** Which Ki (Histamine H3 receptor) does the source give for O=C(CN1CCOCC1)Nc1ccc(OC2CCN(C3CCC3)CC2)cc1C(F)(F)F here?
**A.** 0.0758 µM

**Q.** Which Ki (Histamine H3 receptor) does the source give for O=C(CN1CCOCC1)Nc1ccc(OC2CCN(C3CCC3)CC2)c(F)c1 here?
**A.** 0.062 µM

**Q.** With O=C1c2ccc(OC3CCN(C4CCC4)CC3)cc2CCN1C1CCN(C2CCC2)CC1 as the compound, how does the Kp [5] read?
**A.** 0.41

**Q.** What about the AUC(0-t) at 24 h [6] of the same compound?
**A.** 1430 ng·h/mL

**Q.** What about the AUC(0-t) at 24 h [7] of the same compound?
**A.** 1740 ng·h/mL

**Q.** What about the Vdss [8] of the same compound?
**A.** 13 L/kg

**Q.** What about the Tmax [9] of the same compound?
**A.** 6 h

**Q.** With CCOC(=O)N1CCN(CC(=O)Nc2ccc(OC3CCN(C4CCC4)CC3)cc2)CC1 as the compound, how does the Ki (Histamine H3 receptor) read?
**A.** 0.00107 µM

**Q.** For O=C(Cc1ccncc1)Nc1ccc(OC2CCN(C3CCC3)CC2)cc1.O=C(O)C(O)C(O)C(=O)O, which half-life [10] is on record?
**A.** 1.12 h

**Q.** And the Ki (Histamine H3 receptor)?
**A.** 0.00951 µM

**Q.** What about the clearance [11] of the same compound?
**A.** 113 mL/min/kg

**Q.** And the Kp [5]?
**A.** 0.16

**Q.** And the AUC(0-t) at 24 h [6]?
**A.** 545 ng·h/mL

**Q.** And the AUC(0-t) at 24 h [7]?
**A.** 145 ng·h/mL

**Q.** And the Vd [8]?
**A.** 7 L/kg

**Q.** What about the bioavailability [12] of the same compound?
**A.** 125%

**Q.** And the Tmax [9]?
**A.** 0.25 h

**Q.** Which Ki (Histamine H3 receptor) does the source give for CC(C)N1CCC(Oc2ccc(C(=O)NCCN3CCCC3)cc2)CC1 here?
**A.** 0.0104 µM

**Q.** Which Ki (Histamine H3 receptor) does the source give for O=C(CN1CCCC1)Nc1ccc(OC2CCN(C3CCC3)CC2)cc1C(F)(F)F here?
**A.** 0.0269 µM

**Q.** Which Ki (Histamine H3 receptor) does the source give for Cc1cc(OC2CCN(C3CCC3)CC2)ccc1NC(=O)CN1CCC[C@H]1C here?
**A.** 0.0024 µM

**Q.** Which results are given for CC(C)N1CCC(Oc2ccc(NC(=O)CN3CCOCC3)cc2)CC1.Cl.Cl?
**A.** clearance [11]: 48 mL/min/kg; Activity (CHO-K1 [13]): Non-Toxic; Activity (CHO-K1 [14]): Non-Toxic; Kp [5]: 0.33; AUC(0-t) at 24 h [6]: 850 ng·h/mL; AUC(0-t) at 24 h [7]: 340 ng·h/mL; logP [1]: 1.8; pKa [2]: 8.9; logD [3]: 0.5; Vd [8]: 6 L/kg; pKa [4]: 5; bioavailability [12]: 85%; Tmax [9]: 0.42 h

**Q.** For Cc1cc(OC2CCN(C3CCC3)CC2)ccc1NC(=O)CN1CCCC1.Cl.Cl, which Ki (Histamine H3 receptor) is on record?
**A.** 0.0019 µM

**Q.** What about the Kp [5] of the same compound?
**A.** 1.2

**Q.** What about the AUC(0-t) at 24 h [6] of the same compound?
**A.** 1350 ng·h/mL

**Q.** And the AUC [7]?
**A.** 3345 ng·h/mL

**Q.** What about the Vd [8] of the same compound?
**A.** 27 L/kg

**Q.** And the bioavailability [12]?
**A.** 20%

**Q.** What about the Tmax [9] of the same compound?
**A.** 2.17 h

**Q.** What does the source list for Cl.Cl.O=C(CN1CCCCC1)Nc1ccc(OC2CCN(C3CCC3)CC2)cc1?
**A.** Ki (Histamine H3 receptor): 0.0048 µM; Kp [5]: 36.6; AUC(0-t) at 24 h [6]: 1390 ng·h/mL; AUC [7]: 1855 ng·h/mL; logP [1]: 3.7; pKa [2]: 9.2; logD [3]: 1.3; Vd [8]: 20 L/kg; pKa [4]: 7.5; bioavailability [12]: 37%; Tmax [9]: 3.33 h

**Q.** Which Ki (Histamine H3 receptor) does the source give for O=C(Cc1cccnc1)Nc1ccc(OC2CCN(C3CCC3)CC2)cc1 here?
**A.** 0.0158 µM

**Q.** With O=C(CN1CCCCC1)Nc1ccc(OC2CCN(C3CCC3)CC2)cc1C(F)(F)F as the compound, how does the Ki (Histamine H3 receptor) read?
**A.** 0.0148 µM

**Q.** For Clc1ccc(CCCOCCCN2CCCCC2)cc1, which inhibition (Rattus norvegicus) is on record?
**A.** Active

**Q.** For CN(C(=O)CN1CCOCC1)c1ccc(OC2CCN(C3CCC3)CC2)cc1, which Ki (Histamine H3 receptor) is on record?
**A.** 0.00489 µM

**Q.** For O=C(NCCN1CCCCC1)c1ccc(OC2CCN(C3CCC3)CC2)cc1, which Ki (Histamine H3 receptor) is on record?
**A.** 0.0032 µM

**Q.** With Cl.Cl.O=C(CN1CCCC1CO)Nc1ccc(OC2CCN(C3CCC3)CC2)cc1 (stereo unspecified) as the compound, how does the half-life [10] read?
**A.** 1.88 h

**Q.** And the Ki (Histamine H3 receptor)?
**A.** 0.0012 µM

**Q.** What about the clearance [11] of the same compound?
**A.** 67 mL/min/kg

**Q.** What about the AUC(0-t) at 24 h [6] of the same compound?
**A.** 63 ng·h/mL

**Q.** What about the AUC(0-t) at 24 h [7] of the same compound?
**A.** 212 ng·h/mL

**Q.** What about the logP [1] of the same compound?
**A.** 2.1

**Q.** And the pKa [2]?
**A.** 8.9

**Q.** What about the logD [3] of the same compound?
**A.** 0.6

**Q.** And the Vd [8]?
**A.** 9 L/kg

**Q.** What about the pKa [4] of the same compound?
**A.** 6.4

**Q.** What about the bioavailability [12] of the same compound?
**A.** 10%

**Q.** What about the Tmax [9] of the same compound?
**A.** 0.58 h

**Q.** Which Ki (Histamine H3 receptor) does the source give for C[C@@H]1CCCN1CC(=O)Nc1ccc(CN2CCOCC2)cc1 here?
**A.** 0.915 µM

**Q.** Which Ki (Histamine H3 receptor) does the source give for C[C@@H]1CCCN1CC(=O)Nc1ccc(N2CCOCC2)cc1 here?
**A.** 1.46 µM

**Q.** Which Ki (Histamine H3 receptor) does the source give for COc1cc(OC2CCN(C3CCC3)CC2)ccc1NC(=O)CN1CCOCC1 here?
**A.** 0.0907 µM

**Q.** Which Ki (Histamine H3 receptor) does the source give for Cc1cc(OC2CCN(C3CCC3)CC2)ccc1NC(=O)CN1CCOCC1 here?
**A.** 0.0221 µM
